# Hck-Nef inh – inhibitors of human Hck kinase activated by Nef. P08631. Recombinant Hck-YEEI plus Nef, Z-Lyte FRET kinase assay. inhibition, % at 20 µM. 220,000 tested, 0.68% active;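 active = Hck-Nef kinase inhibition above about 50%, limit read from the data; inactive = inhibition below that limit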
# PERK inh – human PERK inhibition, primary cell-based screen. Q9NZJ5. AID 1416. inhibition, % at 5.6 µM. CHO PERK-DD fusion, SEAP luminescence translation reporter. 220,000 tested, 0.17% active;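 active = inhibition above the mean inhibition of all tested compounds plus 3 SD, set separately per screening campaign, cut at about 2.9% in these data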;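 also: PERK kinase domain activated by AP20187 dimerizer at 100 nM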
# Calb biofilm kill – mixtures killing C. albicans biofilm. AID 1242. C. albicans biofilm persisters + clotrimazole, fluorescence viability; primary screen in compound mixtures of four per well. 120,000 tested, 0.02% active. inhibition, % at 7.6 µM;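 active = inhibition above 30.3% in the primary screen of four-compound pools, then above 30% when the compound was retested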;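 also: compounds exposed to preformed 24 h biofilms for 48 h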
#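 Probe or stimulus – Clotrimazole 50 µg/mL co-treatment · System – C. albicans biofilms · Schedule – 24 h biofilm formation, then 48 h compound exposure, 37 °C · Evaluation – percent inhibition of biofilm viability · Technique – 2-h Alamar Blue fluorescence, 535/590 nm excitation/emission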
# p97 inhibitor – inhibitors of human p97 ATPase. P55072. recombinant p97 ATPase, Kinase-Glo ATP luminescence, 3 h. inhibition, % at 8 µM. 220,000 tested, 0.42% active. AID 1481; in the data active = inhibition above about 15%
# 14-3-3 Bad inh – disrupts binding of bovine 14-3-3 zeta to phospho-Bad peptide; P63103; TR-FRET 14-3-3zeta/Dy647-pBad peptide displacement, 1 h; inhibition, % at 21.7 µM; 220,000 tested, 0.71% active; AID 781;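 active = inhibition above about 70%, limit read from the data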
# Target sequence (P63103 whole entry, looked up): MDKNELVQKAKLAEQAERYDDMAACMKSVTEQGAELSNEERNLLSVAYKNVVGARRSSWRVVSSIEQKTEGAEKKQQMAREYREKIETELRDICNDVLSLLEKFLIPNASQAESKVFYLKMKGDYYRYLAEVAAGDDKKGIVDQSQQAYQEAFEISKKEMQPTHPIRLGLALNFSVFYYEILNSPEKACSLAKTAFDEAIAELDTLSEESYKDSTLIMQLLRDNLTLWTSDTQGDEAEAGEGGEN
# eIF4E 4G PPI – blocks eIF4E binding to eIF4G. TR-FRET eIF4E-eIF4GI(517-606) binding, 2 h. 220,000 tested, 0.37% active. inhibition, % at 21.7 µM. P63073+Q04637;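 active = inhibition above about 30%, limit read from the data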
# p97 confirm – human p97 ATPase inhibition, confirmation; shares compounds with p97 inhibitor; recombinant p97 ATPase, Kinase-Glo ATP luminescence; inhibition, % at 8 µM; 760 tested, 44% active; AID 1517;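 active = percent inhibition of p97 ATPase above a set limit, the primary screen's mean plus 3 SD, cut at about 15% in these data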
# Numbers stand for hits; n = inactive; x = no result shown. The list is not random: actives were taken first. Their share in the collection is about 2.2%.
SMILES,Hck-Nef inh,PERK inh,Calb biofilm kill,p97 inhibitor,14-3-3 Bad inh,eIF4E 4G PPI,p97 confirm
O=C(CSc1nnc(SCc2ccccc2Cl)s1)N/N=C/c1c[nH]c2ccccc12,n,n,n,n,n,n,x
COc1ccc(NC(=O)/C(Cl)=C(/Cl)S(=O)Cc2ccccc2Cl)cn1 (stereo not drawn),n,n,n,15.3,n,n,x
COc1ccc(CN2CCN(S(=O)(=O)c3ccc(NC(C)=O)cc3)CC2)cc1OC,n,n,x,n,n,n,x
O=C(O)C1CSC(c2ccc(O)c([N+](=O)[O-])c2)N1 (stereo not drawn),n,n,n,16.4,n,n,n
COc1ccc(CN2CCN(S(=O)(=O)c3ccc(F)cc3)CC2)cc1OC,n,n,x,n,70.4,n,x
O=c1oc2c(CN3CCOCC3)c(O)c(Cl)cc2c2c1CCCC2,79.7,n,x,n,n,n,x
COC(=O)c1sc2nc(C)nc(SCC(=O)C(C)(C)C)c2c1C,n,n,n,n,n,n,x
COc1ccc(OC)c(Nc2nc(NCc3ccco3)nc(N)c2[N+](=O)[O-])c1,n,n,n,n,n,n,x
Cn1c(=NC(=O)CCl)sc2ccccc21,n,n,x,20,n,n,22
O=C(Nc1ccc(-c2nnn(CC(=O)N3CCN(C(=O)c4ccco4)CC3)n2)cc1)c1ccccc1F,n,n,n,n,n,n,x
Cc1c(NS(=O)(=O)c2ccc(S(=O)(=O)c3ccccc3)s2)c(=O)n(-c2ccccc2)n1C,n,n,n,16,n,n,17
CN(C)/C=C/c1c([N+](=O)[O-])c2ccc(O)cc2n1-c1ccccc1,104,n,n,26,n,n,n
O=C(Cn1nnc(-c2cccs2)n1)Nc1ccccc1C(F)(F)F,n,n,n,n,n,n,x
CC(=O)Nc1nc(C)c(-c2csc(Nc3ccc(O)cc3)n2)s1,n,n,x,n,n,n,x
Cn1c2ccccc2c(=O)c2c(=O)n(Cc3ccco3)c(-c3ccc(F)cc3)nc21,n,n,n,46.3,n,n,17.4
CCN(CC)c1ccc(/C=N/N2C(=O)c3ccccc3C2=O)c(O)c1,n,n,n,n,n,n,x
CCN(CC)S(=O)(=O)c1cccc(NC(=O)c2ccc(-n3nc(C)cc3C)cc2)c1,n,n,n,n,n,n,x
CCOC(=O)NNc1ccc2nonc2c1[N+](=O)[O-],n,n,n,20.9,n,n,x
O=C(O)CSc1c(-c2ccccc2)[nH]c2ccccc12,n,n,n,16,n,n,17
CCN(CC)c1cc(C)c2cc(NC(=O)CNC(C)=O)ccc2n1,n,n,x,25,x,x,n
CCOC(=O)N1CCN(C(=O)CSCC(=O)Nc2nc(-c3ccc(OC)cc3)cs2)CC1,n,n,x,n,n,n,x
Nc1cccc2cnccc12,n,n,x,16,n,n,n
CCOC(=O)c1c(C)nc(C)c2c(=O)oc3ccccc3c12,n,n,n,n,n,n,x
O=c1c2ccccc2sn1-c1cc(S(=O)(=O)N2CCOCC2)ccc1N1CCCC1,n,n,x,n,n,56,x
O=C(NNC(=O)c1cc2cc(Br)ccc2oc1=O)c1ccc(O)cc1,n,n,n,15,n,n,x
SMILES,Hck-Nef inh,PERK inh,Calb biofilm kill,p97 inhibitor,14-3-3 Bad inh,eIF4E 4G PPI,p97 confirm
C#CCOCCOCCOCCNc1nc(N2CCN(C(=O)[C@H](Cc3cc4ccccc4[nH]3)n3cc([C@@H](N)CC(C)C)nn3)CC2)nc(N2CCN(C(=O)[C@H](Cc3cc4ccccc4[nH]3)n3cc([C@@H](N)CC(C)C)nn3)CC2)n1,n,n,n,27.5,n,n,26.7
O=C(O)Cc1c[nH]c2cccc(O)c12,n,n,n,17.1,n,n,18.6
COc1ccc(S(=O)(=O)Nc2cccnc2)cc1,n,n,n,n,n,n,x
CC(C)OC(=O)CSc1n[nH]c(-c2cccnc2)n1,n,n,x,15,n,n,n
O=C(CSc1nc2ccc([N+](=O)[O-])cc2s1)c1ccc2ccccc2c1,n,n,n,17,n,n,n
COc1cc(/C=c2\sc3n(c2=O)C(c2ccccc2)C(c2ccccc2)=NN=3)ccc1O (stereo not drawn),n,n,x,16.2,n,n,n
Nc1nc(Nc2cccc(Cl)c2)n[nH]1,n,n,n,n,n,n,x
O=C(OCc1ccccc1)C1=[N+]([O-])OC(C(=O)OCc2ccccc2)C1c1c[nH]c2ccccc12 (stereo not drawn),n,n,x,28,n,n,36
CCC(=O)Nc1ccc(Br)c(Cl)c1,n,n,x,16,n,n,n
Cc1cc(N2CCOCC2)ccc1/C=C1/SC(=O)NC1=O,n,n,n,n,n,n,x
Oc1ccc(Cl)cc1/C=C/c1ccc2cccc(O)c2n1,n,n,n,31,n,n,22
COCC(=O)N(CCc1ccc(OC)c(OC)c1)Cc1nc2ccccc2c(=O)[nH]1,n,n,x,16,n,n,n
COCc1cc(S(=O)c2ccc(Cl)cc2)nc(C)n1 (stereo not drawn),n,n,n,n,n,n,x
O=C(Oc1cccnc1)c1cccc(Cl)c1,n,n,x,n,n,n,x
CCOC(=O)c1c(-c2ccc(C)o2)csc1NC(=O)COC(=O)c1ccc(NC(N)=O)cc1,n,n,x,n,n,n,x
